# In ChEMBL document CHEMBL1139385, “Structural analysis of ARC-type inhibitor (ARC-1034) binding to protein kinase A catalytic subunit and rational design of bisubstrate analogue inhibitors of basophilic protein kinases” (J Med Chem, 2009):
# Where a SMILES comes first, the peptide text is derived from it. [ ]: non-standard residue; d: D form. The star is where a group is joined. Adenosine(5'-uronoyl) = Nc1ncnc2c1ncn2[C@@H]1O[C@H](C(=O)*)[C@@H](O)[C@H]1O; Ahx = NCCCCCC(=O)O
# How the values were obtained:
# [1] = molecular target: T1, cAMP-dependent protein kinase catalytic subunit alpha (Homo sapiens, UniProt P17612); test: Inhibition of PKA catalytic subunit alpha using 100 uM ATP and 30 uM TAMRA-kemptide substrate by fluorometric TLC assay
# [2] = molecular target: T1, cAMP-dependent protein kinase catalytic subunit alpha; test: Binding affinity to PKA catalytic subunit alpha by fluorescence polarization assay
# [3] = molecular target: T2, RAC-gamma serine/threonine-protein kinase (Homo sapiens, UniProt Q9Y243); test: Inhibition of PKBgamma using 100 uM ATP and 30 uM TAMRA-kemptide substrate by fluorometric TLC assay
# [4] = molecular target: 5'-AMP-activated protein kinase catalytic subunit alpha-1 (Homo sapiens) (UniProt Q13131); test: Inhibition of AMPKalpha1 at 100 nM relative to control
# Outline: (§1)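 Activity is expressed as percent inhibition versus control incubations lacking inhibitor. Values are means of duplicate determinations.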
# [5] = molecular target: 5'-AMP-activated protein kinase subunit beta-1 (Homo sapiens) (UniProt Q9Y478); test: Inhibition of AMPKbeta1 at 100 nM relative to control; outline: as §1
# [6] = molecular target: Aurora kinase A (Homo sapiens) (UniProt O14965); test: Inhibition of Aurora A at 100 nM relative to control; outline: as §1
# [7] = molecular target: Calcium/calmodulin-dependent protein kinase type 1D (Homo sapiens) (UniProt Q8IU85); test: Inhibition of CaMK1delta at 100 nM relative to control; outline: as §1
# [8] = molecular target: Calcium/calmodulin-dependent protein kinase type II subunit alpha (Homo sapiens) (UniProt Q9UQM7); test: Inhibition of CaMK2alpha at 100 nM relative to control; outline: as §1
# [9] = molecular target: CDK2/Cyclin A1 (Homo sapiens) (UniProt P24941+P78396); test: Inhibition of Cdk2/cyclin A at 100 nM relative to control; assay type: protein-complex assay; outline: as §1
# [10] = molecular target: Serine/threonine-protein kinase Chk1 (Homo sapiens) (UniProt O14757); test: Inhibition of CHK1 at 100 nM relative to control; outline: as §1
# [11] = molecular target: Death-associated protein kinase 3 (Homo sapiens) (UniProt O43293); test: Inhibition of DAPK3 at 100 nM relative to control; outline: as §1
# [12] = molecular target: Glycogen synthase kinase-3 alpha (Homo sapiens) (UniProt P49840); test: Inhibition of GSK3alpha at 100 nM relative to control; outline: as §1
# [13] = molecular target: Glycogen synthase kinase-3 beta (Homo sapiens) (UniProt P49841); test: Inhibition of GSK3-beta at 100 nM relative to control; outline: as §1
# [14] = molecular target: Maternal embryonic leucine zipper kinase (Homo sapiens) (UniProt Q14680); test: Inhibition of MELK at 100 nM relative to control; outline: as §1
# [15] = molecular target: Ribosomal protein S6 kinase alpha-5 (Homo sapiens) (UniProt O75582); test: Inhibition of MSK1 at 100 nM relative to control; outline: as §1
# [16] = molecular target: Ribosomal protein S6 kinase beta-1 (Homo sapiens) (UniProt P23443); test: Inhibition of p70S6K at 100 nM relative to control; outline: as §1
# [17] = molecular target: Serine/threonine-protein kinase PAK 3 (Homo sapiens) (UniProt O75914); test: Inhibition of PAK3 at 100 nM relative to control; outline: as §1
# [18] = molecular target: Serine/threonine-protein kinase PAK 6 (Homo sapiens) (UniProt Q9NQU5); test: Inhibition of PAK6 at 100 nM relative to control; outline: as §1
# [19] = molecular target: Serine/threonine-protein kinase pim-1 (Homo sapiens) (UniProt P11309); test: Inhibition of PIM1 at 100 nM relative to control; outline: as §1
# [20] = molecular target: Serine/threonine-protein kinase pim-2 (Homo sapiens) (UniProt Q9P1W9); test: Inhibition of PIM2 at 100 nM relative to control; outline: as §1
# [21] = molecular target: RAC-beta serine/threonine-protein kinase (Homo sapiens) (UniProt P31751); test: Inhibition of AKT2 at 100 nM relative to control; outline: as §1
# [22] = molecular target: Protein kinase C alpha type (Homo sapiens) (UniProt P17252); test: Inhibition of PKCalpha at 100 nM relative to control; outline: as §1
# [23] = molecular target: Protein kinase C delta type (Homo sapiens) (UniProt Q05655); test: Inhibition of PKCdelta at 100 nM relative to control; outline: as §1
# [24] = molecular target: Protein kinase C epsilon type (Homo sapiens) (UniProt Q02156); test: Inhibition of PKCepsilon at 100 nM relative to control; outline: as §1
# [25] = molecular target: Protein kinase C eta type (Homo sapiens) (UniProt P24723); test: Inhibition of PKCeta at 100 nM relative to control; outline: as §1
# [26] = molecular target: Protein kinase C iota type (Homo sapiens) (UniProt P41743); test: Inhibition of PKCiota at 100 nM relative to control; outline: as §1
# [27] = molecular target: Protein kinase C theta type (Homo sapiens) (UniProt Q04759); test: Inhibition of PKCtheta at 100 nM relative to control; outline: as §1
# [28] = molecular target: Protein kinase C zeta type (Homo sapiens) (UniProt Q05513); test: Inhibition of PKCzeta at 100 nM relative to control; outline: as §1
# [29] = molecular target: Serine/threonine-protein kinase D3 (Homo sapiens) (UniProt O94806); test: Inhibition of PKD3 at 100 nM relative to control; outline: as §1
# [30] = molecular target: cGMP-dependent protein kinase 1 (Homo sapiens) (UniProt Q13976); test: Inhibition of PKG1 at 100 nM relative to control; outline: as §1
# [31] = molecular target: cGMP-dependent protein kinase 2 (Homo sapiens) (UniProt Q13237); test: Inhibition of PKG2 at 100 nM relative to control; outline: as §1
# [32] = molecular target: Rho-associated protein kinase 1 (Homo sapiens) (UniProt Q13464); test: Inhibition of ROCK1 at 100 nM relative to control; outline: as §1
# [33] = molecular target: Ribosomal protein S6 kinase alpha-1 (Homo sapiens) (UniProt Q15418); test: Inhibition of RSK1 at 100 nM relative to control; outline: as §1
# [34] = molecular target: Ribosomal protein S6 kinase alpha-2 (Homo sapiens) (UniProt Q15349); test: Inhibition of RSK3 at 100 nM relative to control; outline: as §1
# [35] = molecular target: Serine/threonine-protein kinase Sgk1 (Homo sapiens) (UniProt O00141); test: Inhibition of SGK1 at 100 nM relative to control; outline: as §1
# [36] = molecular target: Serine/threonine-protein kinase Sgk2 (Homo sapiens) (UniProt Q9HBY8); test: Inhibition of SGK2 at 100 nM relative to control; outline: as §1
# [37] = molecular target: Proto-oncogene tyrosine-protein kinase Src (Homo sapiens) (UniProt P12931); test: Inhibition of SRC at 100 nM relative to control; outline: as §1
# [38] = molecular target: T1, cAMP-dependent protein kinase catalytic subunit alpha; conditions: 100 nM
# [39] = molecular target: T2, RAC-gamma serine/threonine-protein kinase; conditions: 100 nM
# [40] = molecular target: cAMP-dependent protein kinase catalytic subunit PRKX (Homo sapiens) (UniProt P51817); conditions: 100 nM
# [41] = molecular target: Rho-associated protein kinase 2 (Homo sapiens) (UniProt O75116); conditions: 100 nM
# [42] = molecular target: Ribosomal protein S6 kinase alpha-3 (Homo sapiens) (UniProt P51812); conditions: 100 nM
# T2 sequence (Q9Y243 whole entry): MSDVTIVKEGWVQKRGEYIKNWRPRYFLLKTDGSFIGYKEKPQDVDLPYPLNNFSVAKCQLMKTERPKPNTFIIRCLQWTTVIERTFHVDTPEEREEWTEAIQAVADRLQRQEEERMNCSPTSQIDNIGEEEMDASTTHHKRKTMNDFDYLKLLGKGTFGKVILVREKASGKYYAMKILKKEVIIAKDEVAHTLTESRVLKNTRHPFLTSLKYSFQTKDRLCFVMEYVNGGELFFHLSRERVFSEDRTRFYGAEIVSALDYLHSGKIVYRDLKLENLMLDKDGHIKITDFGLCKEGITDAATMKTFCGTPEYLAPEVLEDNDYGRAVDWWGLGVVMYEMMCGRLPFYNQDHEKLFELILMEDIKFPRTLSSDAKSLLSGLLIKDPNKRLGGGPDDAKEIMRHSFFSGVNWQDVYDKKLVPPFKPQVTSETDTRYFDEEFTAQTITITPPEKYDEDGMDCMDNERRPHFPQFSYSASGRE
# Chain of Serine/threonine-protein kinase PAK 3 (Homo sapiens) (O75914 whole entry, looked up): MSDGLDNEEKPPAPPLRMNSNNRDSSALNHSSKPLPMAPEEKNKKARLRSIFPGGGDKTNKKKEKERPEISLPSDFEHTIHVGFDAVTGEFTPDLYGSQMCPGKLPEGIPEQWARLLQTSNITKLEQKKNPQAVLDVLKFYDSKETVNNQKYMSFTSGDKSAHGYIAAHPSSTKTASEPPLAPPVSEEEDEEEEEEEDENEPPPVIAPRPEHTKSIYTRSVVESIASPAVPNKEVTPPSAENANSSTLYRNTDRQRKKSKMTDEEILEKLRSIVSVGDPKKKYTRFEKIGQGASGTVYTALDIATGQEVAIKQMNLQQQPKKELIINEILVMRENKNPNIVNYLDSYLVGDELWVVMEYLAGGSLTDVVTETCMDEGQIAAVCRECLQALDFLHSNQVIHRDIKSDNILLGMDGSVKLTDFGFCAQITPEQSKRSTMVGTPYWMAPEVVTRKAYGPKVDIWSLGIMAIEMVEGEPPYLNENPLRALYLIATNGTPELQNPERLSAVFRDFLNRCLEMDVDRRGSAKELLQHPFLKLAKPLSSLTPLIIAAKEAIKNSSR
# Chain of cGMP-dependent protein kinase 2 (Homo sapiens) (Q13237 whole entry): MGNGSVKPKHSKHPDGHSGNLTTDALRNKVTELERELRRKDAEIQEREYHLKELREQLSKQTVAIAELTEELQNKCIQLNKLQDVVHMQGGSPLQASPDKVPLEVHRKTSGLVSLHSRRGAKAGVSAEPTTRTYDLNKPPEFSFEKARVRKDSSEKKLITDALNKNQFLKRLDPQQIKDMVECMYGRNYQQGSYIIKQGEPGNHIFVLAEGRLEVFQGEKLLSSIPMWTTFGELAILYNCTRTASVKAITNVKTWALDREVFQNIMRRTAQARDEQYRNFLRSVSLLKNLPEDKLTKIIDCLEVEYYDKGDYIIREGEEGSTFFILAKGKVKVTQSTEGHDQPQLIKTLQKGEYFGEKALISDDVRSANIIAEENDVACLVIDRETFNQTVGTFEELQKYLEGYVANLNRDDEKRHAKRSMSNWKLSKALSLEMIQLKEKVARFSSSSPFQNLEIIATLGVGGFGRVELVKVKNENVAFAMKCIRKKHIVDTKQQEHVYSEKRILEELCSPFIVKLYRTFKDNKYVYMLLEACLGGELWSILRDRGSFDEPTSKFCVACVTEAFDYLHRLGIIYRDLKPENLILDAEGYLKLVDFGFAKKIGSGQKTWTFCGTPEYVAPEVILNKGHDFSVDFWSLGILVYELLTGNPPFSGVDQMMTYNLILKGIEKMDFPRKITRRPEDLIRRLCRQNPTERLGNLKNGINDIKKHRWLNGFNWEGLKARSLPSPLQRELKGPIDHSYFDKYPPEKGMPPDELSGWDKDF
# Chain of Death-associated protein kinase 3 (Homo sapiens) (O43293 whole entry, looked up): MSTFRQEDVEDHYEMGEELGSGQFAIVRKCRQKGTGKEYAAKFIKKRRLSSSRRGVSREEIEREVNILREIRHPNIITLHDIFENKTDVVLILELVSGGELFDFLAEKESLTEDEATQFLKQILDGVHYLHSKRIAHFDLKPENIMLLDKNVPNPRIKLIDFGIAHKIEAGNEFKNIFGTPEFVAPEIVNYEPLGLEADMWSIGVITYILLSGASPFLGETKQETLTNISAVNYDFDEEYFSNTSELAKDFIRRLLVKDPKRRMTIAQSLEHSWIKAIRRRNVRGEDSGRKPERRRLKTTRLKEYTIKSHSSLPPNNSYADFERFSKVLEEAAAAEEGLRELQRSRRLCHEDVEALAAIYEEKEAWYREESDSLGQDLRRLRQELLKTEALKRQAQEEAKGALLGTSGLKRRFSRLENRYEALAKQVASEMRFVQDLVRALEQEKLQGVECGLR
# Chain of Calcium/calmodulin-dependent protein kinase type 1D (Homo sapiens) (Q8IU85 whole entry, looked up): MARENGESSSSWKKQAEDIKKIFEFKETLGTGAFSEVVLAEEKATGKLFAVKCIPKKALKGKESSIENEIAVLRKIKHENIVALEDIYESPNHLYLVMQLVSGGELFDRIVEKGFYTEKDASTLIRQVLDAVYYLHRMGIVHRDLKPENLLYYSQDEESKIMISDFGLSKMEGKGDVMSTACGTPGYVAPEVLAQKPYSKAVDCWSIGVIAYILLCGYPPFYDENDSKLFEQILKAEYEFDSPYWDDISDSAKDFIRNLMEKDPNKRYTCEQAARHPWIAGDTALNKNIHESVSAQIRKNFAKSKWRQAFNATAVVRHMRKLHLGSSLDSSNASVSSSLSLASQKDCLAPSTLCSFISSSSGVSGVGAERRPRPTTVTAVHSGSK
# Chain of Protein kinase C zeta type (Homo sapiens) (Q05513 whole entry): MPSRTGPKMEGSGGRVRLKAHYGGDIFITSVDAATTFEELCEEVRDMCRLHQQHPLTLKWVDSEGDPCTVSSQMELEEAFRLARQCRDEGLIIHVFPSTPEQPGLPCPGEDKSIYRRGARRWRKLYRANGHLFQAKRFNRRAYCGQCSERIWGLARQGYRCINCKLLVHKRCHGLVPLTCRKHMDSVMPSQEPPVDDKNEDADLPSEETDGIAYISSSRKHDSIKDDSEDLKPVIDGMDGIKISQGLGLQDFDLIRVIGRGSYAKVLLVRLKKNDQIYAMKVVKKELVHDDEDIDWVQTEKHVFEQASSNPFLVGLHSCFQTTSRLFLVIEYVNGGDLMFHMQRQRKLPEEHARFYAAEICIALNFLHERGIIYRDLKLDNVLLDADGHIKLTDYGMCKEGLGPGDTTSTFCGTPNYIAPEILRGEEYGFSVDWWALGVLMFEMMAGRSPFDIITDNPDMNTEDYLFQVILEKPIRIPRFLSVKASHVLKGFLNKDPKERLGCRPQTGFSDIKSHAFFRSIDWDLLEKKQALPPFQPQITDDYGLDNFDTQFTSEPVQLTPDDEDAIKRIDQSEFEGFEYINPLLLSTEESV
# Chain of 5'-AMP-activated protein kinase catalytic subunit alpha-1 (Homo sapiens) (Q13131 whole entry, looked up): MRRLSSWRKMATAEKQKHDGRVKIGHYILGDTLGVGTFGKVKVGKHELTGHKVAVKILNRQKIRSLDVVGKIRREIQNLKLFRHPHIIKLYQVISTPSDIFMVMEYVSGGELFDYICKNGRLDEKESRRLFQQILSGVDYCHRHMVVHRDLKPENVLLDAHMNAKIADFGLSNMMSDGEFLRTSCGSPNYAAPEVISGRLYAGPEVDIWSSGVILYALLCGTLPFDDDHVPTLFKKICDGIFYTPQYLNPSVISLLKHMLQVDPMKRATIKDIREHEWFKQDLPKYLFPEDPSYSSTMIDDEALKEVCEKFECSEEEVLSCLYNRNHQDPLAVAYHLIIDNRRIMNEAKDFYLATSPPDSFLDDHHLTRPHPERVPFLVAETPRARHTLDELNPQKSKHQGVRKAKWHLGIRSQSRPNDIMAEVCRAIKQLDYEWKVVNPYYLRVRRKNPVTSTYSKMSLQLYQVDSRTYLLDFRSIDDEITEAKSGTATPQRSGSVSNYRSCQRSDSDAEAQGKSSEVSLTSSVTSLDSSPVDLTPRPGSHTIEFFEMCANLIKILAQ
# Chain of Ribosomal protein S6 kinase alpha-1 (Homo sapiens) (Q15418 whole entry): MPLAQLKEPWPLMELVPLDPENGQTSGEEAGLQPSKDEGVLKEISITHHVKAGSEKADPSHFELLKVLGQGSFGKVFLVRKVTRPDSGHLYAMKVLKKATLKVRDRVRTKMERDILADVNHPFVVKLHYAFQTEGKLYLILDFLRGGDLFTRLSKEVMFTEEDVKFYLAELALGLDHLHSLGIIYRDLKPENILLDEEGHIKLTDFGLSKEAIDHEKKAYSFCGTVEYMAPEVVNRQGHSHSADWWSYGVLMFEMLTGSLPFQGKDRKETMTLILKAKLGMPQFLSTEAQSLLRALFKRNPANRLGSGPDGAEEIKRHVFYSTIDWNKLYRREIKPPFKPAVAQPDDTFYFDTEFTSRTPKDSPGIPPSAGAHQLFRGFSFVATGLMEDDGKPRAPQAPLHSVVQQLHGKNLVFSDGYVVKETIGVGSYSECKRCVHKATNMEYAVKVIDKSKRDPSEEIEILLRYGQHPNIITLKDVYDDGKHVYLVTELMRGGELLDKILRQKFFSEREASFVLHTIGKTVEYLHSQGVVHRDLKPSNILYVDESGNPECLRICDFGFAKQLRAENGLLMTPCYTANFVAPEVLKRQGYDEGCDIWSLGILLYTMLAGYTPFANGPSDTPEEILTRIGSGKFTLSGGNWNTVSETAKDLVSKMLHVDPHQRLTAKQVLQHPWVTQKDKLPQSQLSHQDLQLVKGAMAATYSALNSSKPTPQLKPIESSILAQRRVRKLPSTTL
# Chain of Calcium/calmodulin-dependent protein kinase type II subunit alpha (Homo sapiens) (Q9UQM7 whole entry): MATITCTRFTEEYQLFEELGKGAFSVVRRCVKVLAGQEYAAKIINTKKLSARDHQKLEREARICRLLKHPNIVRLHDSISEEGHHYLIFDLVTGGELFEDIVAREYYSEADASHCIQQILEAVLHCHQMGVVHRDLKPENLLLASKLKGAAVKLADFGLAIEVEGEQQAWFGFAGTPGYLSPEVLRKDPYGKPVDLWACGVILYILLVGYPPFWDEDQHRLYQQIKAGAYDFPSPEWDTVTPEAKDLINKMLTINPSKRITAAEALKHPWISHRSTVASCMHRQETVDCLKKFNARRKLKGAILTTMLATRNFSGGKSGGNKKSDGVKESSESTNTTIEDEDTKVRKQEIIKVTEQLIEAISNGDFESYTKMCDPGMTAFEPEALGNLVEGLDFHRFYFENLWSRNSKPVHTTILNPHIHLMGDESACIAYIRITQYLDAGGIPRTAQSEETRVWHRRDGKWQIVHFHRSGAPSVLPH
structure (smiles),measurement,setting,value
N=C(N)NCCC[C@@H](NC(=O)[C@@H](CCCNC(=N)N)NC(=O)[C@@H](CCCNC(=N)N)NC(=O)[C@@H](CCCNC(=N)N)NC(=O)[C@@H](CCCNC(=N)N)NC(=O)[C@@H](CCCNC(=N)N)NC(=O)CCCCCNC(=O)[C@@H](CCCCN)NC(=O)CCCCCNC(=O)[C@H]1O[C@@H](n2cnc3c(N)ncnc32)[C@H](O)[C@@H]1O)C(N)=O ({Adenosine(5'-uronoyl)-Ahx}-[dK][Ahx][dR][dR][dR][dR][dR][dR]-NH2),IC50,[1],5.32 nM
same,Kd,[2],< 0.5 nM
same,IC50,[3],14.6 nM
same,inhibition,[4],51%
same,inhibition,[5],51%
same,inhibition,[6],10%
same,inhibition,[7],35%
same,inhibition,[8],5%
same,inhibition,[9],0%
same,inhibition,[10],88%
same,inhibition,[11],22%
same,inhibition,[12],16%
same,inhibition,[13],16%
same,inhibition,[14],84%
same,inhibition,[15],105%
same,inhibition,[16],96%
same,inhibition,[17],74%
same,inhibition,[18],81%
same,inhibition,[19],96%
same,inhibition,[20],79%
same,inhibition,[21],62%
same,inhibition,[22],94%
same,inhibition,[23],97%
same,inhibition,[24],106%
same,inhibition,[25],106%
same,inhibition,[26],34%
same,inhibition,[27],97%
same,inhibition,[28],53%
same,inhibition,[29],55%
same,inhibition,[30],58%
same,inhibition,[31],16%
same,inhibition,[32],105%
same,inhibition,[33],98%
same,inhibition,[34],99%
same,inhibition,[35],89%
same,inhibition,[36],76%
same,inhibition,[37],28%
same,inhibition,[38],104%
same,inhibition,[39],87%
same,inhibition,[40],104%
same,inhibition,[41],104%
same,inhibition,[42],104%
